The record followed here is ChEMBL document CHEMBL2417380, “Synthesis, pharmacological assessment, and molecular modeling of 6-chloro-pyridonepezils: new dual AChE inhibitors as potential drugs for the treatment of Alzheimer's disease” (Eur J Med Chem, 2013).

Some results are limits rather than exact numbers.

In series [1] the target is T1, Cholinesterase (Homo sapiens, UniProt P06276). Put plainly: Inhibition of human plasma BuChE using butyrylthiocholine as substrate by Ellman's method. In short, it runs like this:
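Ellman spectrophotometric assay with BuChE from human serum in 100 mM phosphate buffer, pH 8.0, at 30 °C. Butyrylthiocholine (0.4 mM) was the substrate and DTNB 0.2 mM. Absorbance change at 412 nm gave IC50 as the concentration giving 50% inhibition. Values are mean ± s.e.m. of at least three experiments run in quadruplicate.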
Background: DTNB colorimetry detects thiols as they appear.

Another series deals with Acetylcholinesterase (Homo sapiens, UniProt P22303). Kind of series: Inhibition of purified human erythrocyte AChE using […] as substrate by Ellman's method.
Sequence of Acetylcholinesterase (P22303 whole entry): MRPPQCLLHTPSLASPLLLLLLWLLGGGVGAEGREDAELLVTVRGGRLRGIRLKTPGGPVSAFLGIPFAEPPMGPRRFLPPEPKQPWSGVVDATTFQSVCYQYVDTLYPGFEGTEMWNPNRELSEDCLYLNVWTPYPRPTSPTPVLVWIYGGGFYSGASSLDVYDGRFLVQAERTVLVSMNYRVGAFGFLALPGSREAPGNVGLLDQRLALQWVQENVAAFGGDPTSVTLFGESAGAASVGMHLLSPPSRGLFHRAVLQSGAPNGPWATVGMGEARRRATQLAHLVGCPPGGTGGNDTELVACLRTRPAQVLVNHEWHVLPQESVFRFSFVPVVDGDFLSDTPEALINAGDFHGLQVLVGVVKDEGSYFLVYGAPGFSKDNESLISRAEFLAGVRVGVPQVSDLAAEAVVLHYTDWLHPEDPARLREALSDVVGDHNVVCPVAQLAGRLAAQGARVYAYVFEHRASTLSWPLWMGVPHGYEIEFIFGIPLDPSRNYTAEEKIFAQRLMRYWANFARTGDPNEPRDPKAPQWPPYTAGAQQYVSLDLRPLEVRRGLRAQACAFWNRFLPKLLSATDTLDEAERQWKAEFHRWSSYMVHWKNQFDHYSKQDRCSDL
Another series is filed under the species Homo sapiens. Kind of series: Selectivity index, ratio of IC50 for human plasma BuChE to IC50 for purified human erythrocyte AChE. A digest of the protocol: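 Index computed as hBuChE IC50 divided by hAChE IC50. Both IC50s come from the Ellman assay in 100 mM phosphate buffer, pH 8.0, at 30 °C, read at 412 nm with DTNB 0.2 mM. AChE was purified from human erythrocytes with acetylthiocholine substrate; BuChE came from human serum with butyrylthiocholine substrate, each substrate at 0.4 mM.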

Series [2] can be described thus: Permeability of the compound at 1 mg/ml after 4 hrs by PAMPA. The settings on record: read-out: permeability. The series is classed as ADME. A digest of the protocol:
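PAMPA-BBB: donor filter impregnated with porcine brain lipid in dodecane (20 mg/mL). Compound dissolved in PBS (pH 7.4)/ethanol (7:3) and filtered before loading into the donor wells. The acceptor wells held PBS/ethanol (7:3). Incubated undisturbed 4 h at 25 °C. Acceptor concentration measured by UV at five wavelengths, in four wells, over at least three independent runs; mean (SD).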
A general note: In PAMPA a lipid-coated filter parts donor from acceptor wells.

Series [3] has as its target T1, Cholinesterase. Kind of series: Ratio of donepezil IC50 to compound IC50 for human plasma BuChE.

T1 sequence (P06276 whole entry): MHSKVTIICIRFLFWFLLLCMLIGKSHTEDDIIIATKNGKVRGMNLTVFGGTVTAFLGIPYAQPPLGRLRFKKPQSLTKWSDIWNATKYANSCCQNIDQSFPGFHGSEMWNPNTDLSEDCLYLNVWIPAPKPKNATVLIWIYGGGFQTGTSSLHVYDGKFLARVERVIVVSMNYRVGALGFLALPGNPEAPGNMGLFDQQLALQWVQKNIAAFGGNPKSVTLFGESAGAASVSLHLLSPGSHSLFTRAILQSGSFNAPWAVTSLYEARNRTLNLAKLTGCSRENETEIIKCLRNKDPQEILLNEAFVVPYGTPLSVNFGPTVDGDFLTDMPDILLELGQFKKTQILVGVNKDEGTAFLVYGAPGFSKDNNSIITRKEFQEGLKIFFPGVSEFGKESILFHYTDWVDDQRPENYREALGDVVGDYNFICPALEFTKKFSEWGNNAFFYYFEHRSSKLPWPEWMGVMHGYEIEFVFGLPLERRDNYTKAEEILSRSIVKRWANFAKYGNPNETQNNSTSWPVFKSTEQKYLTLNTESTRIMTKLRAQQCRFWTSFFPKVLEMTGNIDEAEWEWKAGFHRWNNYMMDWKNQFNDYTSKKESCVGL

In the case of `N#Cc1c(Cl)nc(NC2CCN(Cc3ccccc3)CC2)c(C#N)c1-c1ccccc1`, the IC50 (usually the concentration needed to halve the response being measured) against Cholinesterase [1] is over 10 µM; against Acetylcholinesterase, 9.43 µM.
For `N#Cc1c(NCCC2CCN(Cc3ccccc3)CC2)nc(NCCC2CCN(Cc3ccccc3)CC2)c(C#N)c1-c1ccccc1` the same measures were over 10 µM and 9.77 µM.
As for `N#Cc1c(Cl)nc(NCCCCC2CCN(Cc3ccccc3)CC2)c(C#N)c1-c1ccccc1`, the IC50 on Cholinesterase [1] came to 5.62 µM; against Acetylcholinesterase, 0.031 µM. In the series listed under Homo sapiens, the Ratio IC50 stood at 181. In series [2], the Papp at 4 h, 1 mg/ml was found to be 10.3 ×10⁻⁶ cm/s.
As to `N#Cc1cc(C#N)c(NCCCCC2CCN(Cc3ccccc3)CC2)nc1Cl`, the IC50 was found to be 8.13 µM at Cholinesterase [1] and 0.013 µM on Acetylcholinesterase. In the series filed under Homo sapiens, the Ratio IC50 is 625. Further, the Papp at 4 h, 1 mg/ml in series [2] amounted to 6.99 ×10⁻⁶ cm/s.
For `N#Cc1c(Cl)nc(NCCCC2CCN(Cc3ccccc3)CC2)c(C#N)c1-c1ccccc1`, the values for the IC50 at Cholinesterase [1] and on Acetylcholinesterase were 9.41 µM and 3.86 µM, respectively. The Ratio IC50 in the series filed under Homo sapiens turned out to be 2.43. Also, the Papp at 4 h, 1 mg/ml in series [2] is 10.1 ×10⁻⁶ cm/s.
For `N#Cc1cc(C#N)c(NC2CCN(Cc3ccccc3)CC2)nc1Cl`, the IC50 was over 10 µM on Cholinesterase [1] and 5.35 µM against Acetylcholinesterase. Moreover, the Papp at 4 h, 1 mg/ml in series [2] worked out at 7.39 ×10⁻⁶ cm/s.
With `N#Cc1c(Cl)nc(NCCC2CCN(Cc3ccccc3)CC2)c(C#N)c1-c1ccccc1`, the IC50 at Cholinesterase [1] is over 10 µM; at Acetylcholinesterase, 4.4 µM.
`N#Cc1cc(C#N)c(NCCCC2CCN(Cc3ccccc3)CC2)nc1Cl`: the values for the IC50 against Cholinesterase [1] and against Acetylcholinesterase were 8.39 µM and 0.054 µM, respectively. For the same molecule, the Ratio IC50 in the series listed under Homo sapiens was 155. Further, in series [2], the Papp at 4 h, 1 mg/ml was determined as 5.98 ×10⁻⁶ cm/s.
Regarding `N#Cc1cc(C#N)c(NCCC2CCN(Cc3ccccc3)CC2)nc1Cl`, the IC50 against Cholinesterase [1] is 0.47 µM; against Acetylcholinesterase it was 0.31 µM. In addition, the Ratio IC50 is 1.52 in the series filed under Homo sapiens and 5 at Cholinesterase [3]. Also, the Papp at 4 h, 1 mg/ml in series [2] was determined as 8.52 ×10⁻⁶ cm/s.
For `N#Cc1cc(C#N)c(NC2CCN(Cc3ccccc3)CC2)nc1NC1CCN(Cc2ccccc2)CC1`, the figures for the IC50 against Cholinesterase [1] and at Acetylcholinesterase were over 10 µM and 7.3 µM, respectively. Moreover, the Papp at 4 h, 1 mg/ml in series [2] came out at 5 ×10⁻⁶ cm/s.
